Source: PubChem BioAssay
Measles CPE: protection of cells from measles virus. Measles virus-infected cells, CPE protection, absorbance. protection (pct of control), % at 4 µM. 140,000 compounds, 1.5% hits. AID 841; in the data active = protection mostly above about 24%, no sharp cut-off; inactive = mostly below about 26%
Yeast growth inh: yeast BB579 growth reduction in restrictive medium; S. cerevisiae BB579 growth, OD615, 48 h; inhibition, % at 10 µM; 140,000 compounds, 0.51% hits; AID 804;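 active = inhibition above a set limit, 3 SD over the mean compound inhibition, cut at about 44% in these data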
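test system = yeast BB579 (DeaD) | buffer or medium = restrictive CSMM-D medium | doses = single compound dose of 10 µM, 0.25% DMSO final | times = 4 h preincubation and 48 h exposure at 30 °C | technique = culture absorbance at 615 nm | benchmarks = amphotericin B 10 µg/mL, positive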
Arbovirus inh: arbovirus infection inhibition; arbovirus infection cell-based antiviral screen; inhibition, % at 10 µM; 200,000 compounds, 0.37% hits; AID 1251; in the data active = inhibition above about 30%
Yeast lifespan up: extends the lifespan of yeast | S. cerevisiae growth with nicotinamide, OD615; deaD strain in restrictive glucose medium | inhibition of the nicotinamide effect, % at 10 µM | 130,000 compounds, 0.68% hits;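 active = inhibition above a set limit, placed 3 SD over the median of all compounds, cut at about 26% in these data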;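 note: 0% = nicotinamide-treated wells and 100% = cells grown without nicotinamide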
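Test system: DeaD-strain S. cerevisiae / Buffer or medium: restrictive glucose medium / Also added: nicotinamide 1.5 mM / Doses: one concentration, 10 µM, DMSO 0.25% / Schedule: 48 h at 30 °C / Signal: OD615 measurement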
Rad51 HR inh: Rad51 (human) homologous recombination inhibition. inhibition, % at 10 µM. AID 1385. 200,000 compounds, 0.085% hits. hRad51 DNA strand exchange, fluorescence dequenching;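 active = inhibition above 40% at the single screening dose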;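 note: 0% = DMSO control wells and 100% = blanks with heterologous ssDNA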
Target sequence (Q06609 whole entry, looked up): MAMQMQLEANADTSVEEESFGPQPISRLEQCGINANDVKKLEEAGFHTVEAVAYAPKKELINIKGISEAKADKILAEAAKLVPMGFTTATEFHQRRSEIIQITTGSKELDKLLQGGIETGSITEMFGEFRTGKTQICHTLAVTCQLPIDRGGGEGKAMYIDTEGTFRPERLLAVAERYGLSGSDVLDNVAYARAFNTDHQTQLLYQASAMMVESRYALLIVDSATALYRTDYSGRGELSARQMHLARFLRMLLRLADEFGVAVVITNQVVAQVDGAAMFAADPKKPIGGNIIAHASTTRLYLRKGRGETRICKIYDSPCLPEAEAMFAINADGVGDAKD
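Test system – preformed human Rad51 ssDNA filaments · Reagent – Donor/quencher-labelled 47-bp dsDNA substrate · Incubation – 37 °C 15-min filament assembly, 30-min compound preincubation, 15-min exchange · Signal – FRET fluorescence dequenching, excitation 485 nm, emission 520 nm · Read-out – percent inhibition from fluorescence, normalised to plate control and blank means · Benchmarks – plate control and blank wells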
Efa HMGR inh: E. faecalis class II HMG-CoA reductase inhibition. purified E. faecalis HMGR, NADPH absorbance 340 nm kinetic. inhibition, % at 10 µM. 190,000 compounds, 0.41% hits. AID 1066;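 active = inhibition above a set limit, the median over all tested compounds plus 3 SD, cut at about 9.5% in these data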;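 note: enzyme runs in reverse so mevalonate oxidation gives rising NADPH absorbance; 0% = complete reaction with DMSO and 100% = background rate lacking mevalonate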
* = called active by the depositor. In the library only some 2.4% were active in any assay of this set; here they are far more common.

`C=CCC1C=C(C)CC(CC=C)N1` (configuration not stated) gave Arbovirus inh 22.7, Rad51 HR inh 3.1 and Efa HMGR inh 13.3*.
Screening COc1ccc(-c2cc(N)n(S(=O)(=O)c3c(F)c(F)c(F)c(F)c3F)n2)cc1OC returned Measles CPE 2.0, Yeast growth inh -107.0, Arbovirus inh -35.8, Yeast lifespan up 76.9*, Rad51 HR inh 12.5 and Efa HMGR inh 1.0.
`Cc1ccc(S(=O)(=O)N2CCOCC2)cc1C(=O)N1c2ccccc2Sc2ccccc21` gave Measles CPE 9.5, Yeast growth inh -1.6, Arbovirus inh 0.5, Yeast lifespan up 3.2, Rad51 HR inh 4.2 and Efa HMGR inh 0.1.
For O=C(c1ccccc1)c1nc2ccccc2[nH]c1=O the results were Measles CPE 10.2, Yeast growth inh -52.8, Arbovirus inh 5.8, Yeast lifespan up 76.2*, Rad51 HR inh -4.1 and Efa HMGR inh 0.9.
Screening Cc1ccc(CNC(C)(C)CO)cc1 returned Measles CPE 13.7, Yeast growth inh -3.5, Arbovirus inh 5.2, Yeast lifespan up 12.7, Rad51 HR inh 15.8 and Efa HMGR inh -3.5.
`COc1ccc(NC(=O)CCN2CCCC(C)C2)cc1` (configuration not stated) gave Measles CPE 41.4*, Yeast growth inh -43.3, Arbovirus inh 0.9, Yeast lifespan up 5.3, Rad51 HR inh -24.8 and Efa HMGR inh 4.6.
Nc1nonc1-n1nncc1-c1ccccc1 was read as Measles CPE 5.1, Yeast growth inh -46.2, Arbovirus inh -0.4, Yeast lifespan up -16.8, Rad51 HR inh 2.7 and Efa HMGR inh 11.2*.
Screening CN1C2CCC1CC(NC(=O)CSCc1ccc(Cl)cc1Cl)C2 (configuration not stated) returned Rad51 HR inh 13.9.
Screening CCCN1C2=NCCCN2c2ccccc21 returned Measles CPE 6.8, Yeast growth inh 3.1, Arbovirus inh 5.6, Yeast lifespan up -9.5, Rad51 HR inh -4.0 and Efa HMGR inh -1.7.
Screening CN(C)N1C(=O)CC(NNC(=O)c2ccncc2)C1=O (configuration not stated) returned Measles CPE 4.9, Yeast growth inh 7.1, Arbovirus inh -5.2, Yeast lifespan up 1.7, Rad51 HR inh -1.6 and Efa HMGR inh -3.6.
For Cc1ccc(/C=C2\SC(N3CCCC3)=NC2=O)cc1 the results were Arbovirus inh -9.0, Rad51 HR inh 20.8 and Efa HMGR inh -5.2.
COc1ccc(C2=NN(C3=NN=C(N)Cc4ncnn43)C(O)(C(F)(F)F)C2)cc1 (configuration not stated) was read as Arbovirus inh -4.0, Rad51 HR inh 56.4* and Efa HMGR inh -2.5.
For COc1ccc(C2C=C(c3ccccc3)Nc3nnnn32)cc1 (configuration not stated) the results were Measles CPE 6.2, Yeast growth inh -2.3, Arbovirus inh 2.9, Yeast lifespan up -22.2, Rad51 HR inh -0.6 and Efa HMGR inh -3.1.
COC(=O)c1ccccc1NC(=O)COC(=O)C1CCCCC1 was read as Rad51 HR inh -13.2.
`COc1ccc2[nH]c3c(Cl)ncnc3c2c1` gave Measles CPE 13.1, Yeast growth inh 56.0*, Arbovirus inh 6.5, Yeast lifespan up -8.3, Rad51 HR inh -2.4 and Efa HMGR inh -2.2.
`CCCc1cc(=O)oc2cc(C)cc(O)c12` gave Measles CPE 26.1, Yeast growth inh -12.9, Arbovirus inh 9.2, Yeast lifespan up -15.7, Rad51 HR inh -2.2 and Efa HMGR inh 2.5.
`O=C(Nc1nc(-c2ccccc2)cs1)c1ccco1` gave Rad51 HR inh 1.7.
For CC1CCN(c2cc(N)c(Cl)cc2[N+](=O)[O-])CC1 the results were Measles CPE 19.3, Yeast growth inh -1.7, Arbovirus inh 6.7, Yeast lifespan up -5.5, Rad51 HR inh -8.8 and Efa HMGR inh 15.8*.
Screening Cc1c(NC(=S)Nc2ccccc2C(F)(F)F)cccc1[N+](=O)[O-] returned Measles CPE 41.4*, Yeast growth inh -23.2, Arbovirus inh -1.4, Yeast lifespan up 14.2, Rad51 HR inh -9.4 and Efa HMGR inh -0.1.
Screening CCNC(=S)N/N=C/c1sc(N2CCCCC2)nc1-c1cccs1 returned Measles CPE 8.7, Yeast growth inh -54.3, Arbovirus inh -8.7, Yeast lifespan up -0.6, Rad51 HR inh -214.0 and Efa HMGR inh 1.7.
Screening CC(=O)NC(c1ccc(C)cc1)c1cc([N+](=O)[O-])c2cccnc2c1O (configuration not stated) returned Arbovirus inh -25.1, Rad51 HR inh -17.7 and Efa HMGR inh -4.7.
`COC(=O)c1c(-c2ccc(C)cc2)csc1NC(=O)C1CC=CCC1C(=O)O` (configuration not stated) gave Measles CPE 47.2*, Yeast growth inh -26.8, Arbovirus inh 18.9, Yeast lifespan up 14.1, Rad51 HR inh -0.5 and Efa HMGR inh -1.3.
Screening Cn1c(SCC(=O)N2CCOCC2)nc2sc3c(c2c1=O)CCCC3 returned Measles CPE 38.3*, Yeast growth inh 0.6, Arbovirus inh -3.5, Yeast lifespan up -30.3, Rad51 HR inh -0.5 and Efa HMGR inh -3.8.
`COc1cccc(S(=O)(=O)N2CCN(c3ccccc3F)CC2)c1` gave Measles CPE 33.9*, Yeast growth inh -10.2, Arbovirus inh 10.4, Yeast lifespan up -10.5, Rad51 HR inh -3.3 and Efa HMGR inh -7.7.
`Cc1ccc(/C=C/C(=O)c2ccccc(=O)c2O)cc1C` gave Measles CPE 7.5, Yeast growth inh 99.4*, Arbovirus inh -36.0, Yeast lifespan up -10.4, Rad51 HR inh -13.9 and Efa HMGR inh -1.2.
Screening COc1cc(CNCCN2CCOCC2)ccc1OCc1cccc(Cl)c1 returned Measles CPE 5.5, Yeast growth inh 52.5*, Arbovirus inh -28.8, Yeast lifespan up -15.3, Rad51 HR inh -3.0 and Efa HMGR inh -5.6.
Screening CCC(=O)NC(=S)NNC(=O)c1ccc(OC)cc1 returned Measles CPE 2.3, Yeast growth inh -16.7, Arbovirus inh -20.1, Yeast lifespan up -5.9, Rad51 HR inh 5.1 and Efa HMGR inh 0.2.
For CCCCCCCCC[n+]1cccc2c3ccccc3ccc21 the results were Measles CPE 28.9*, Yeast growth inh 30.7, Arbovirus inh -35.6, Yeast lifespan up -19.7, Rad51 HR inh 0.7 and Efa HMGR inh -6.4.
CC(=C1C(=O)c2ccccc2C1=O)N1CCN(Cc2ccccc2)CC1 was read as Measles CPE 2.4, Yeast growth inh -36.8, Arbovirus inh -2.7 and Yeast lifespan up 37.5.
`O=C(Cn1nnc(-c2ccccc2Cl)n1)N/N=C/c1ccc(-c2cccc(Cl)c2)o1` gave Measles CPE 14.5, Yeast growth inh -23.7, Arbovirus inh -14.0, Yeast lifespan up -3.7 and Efa HMGR inh -2.8.
Screening COC(=O)c1ccc(=O)n(Cc2ccco2)c1 returned Measles CPE 20.1, Yeast growth inh 7.7, Arbovirus inh -0.9, Yeast lifespan up -6.3, Rad51 HR inh -0.9 and Efa HMGR inh -0.6.
